{"source": "ChEMBL document CHEMBL1148725", "about": "“2,2,2-Trichloro-N-({2-[2-(dimethylamino)ethyl]-1,3-dioxo-2,3-dihydro-1H-benzo[de]isoquinolin- 5-yl}carbamoyl)acetamide (UNBS3157), a novel nonhematotoxic naphthalimide derivative with potent antitumor activity” (J Med Chem, 2007)", "key": {"PC-3 [1]": {"test_system": "PC-3", "test": "Cell cycle arrest in PC3 cells assessed as accumulation at G2 phase at 10 uM after 72 hrs", "type": "functional, cell-based", "conditions": "Homo sapiens", "how_it_was_run": "(§1)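 PC-3 or DU-145 cells treated for 72 h with 0, 1 or 10 µM. Cell-cycle distribution (G0/G1, S, G2/M) determined by propidium iodide staining.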"}, "Mus musculus [2]": {"test_system": "Mus musculus", "test": "Hematotoxicity in B6D2F1 mouse assessed as WBC count at 10 mg/kg, iv", "type": "organism-based", "parameters": "dose 10 mg/kg, route intravenous", "conditions": "in vivo"}, "[3]": {"test": "Antiproliferative activity against Hs683 cells after 72 hrs by MTT assay", "type": "functional, cell-based, Homo sapiens, Hs 683", "conditions": "Homo sapiens, Hs 683, 72 h", "how_it_was_run": "(§2)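 Cells cultured with each compound for three days; growth then read by the MTT colorimetric assay and reported as IC50 (µM).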"}, "Mus musculus [4]": {"test_system": "Mus musculus", "test": "Hematotoxicity in B6D2F1 mouse assessed as platelet count at 20 mg/kg, iv", "type": "organism-based", "parameters": "dose 20 mg/kg, route intravenous", "conditions": "in vivo"}, "MCF7": {"test_system": "MCF7", "test": "Induction of apoptosis in human MCF7 cells assessed as p53 activation", "type": "functional, cell-based", "how_it_was_run": "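MCF-7 cells treated and p53 activation assessed by immunoblotting, with tubulin as loading control. Adriamycin (2.5 µM, 24 h) served as positive control.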"}, "L1210 [5]": {"test_system": "L1210", "test": "Antitumor activity in L1210 cells xenografted B6D2F1 mouse at 160 mg/kg, ip relative to control", "type": "functional", "conditions": "route intraperitoneal", "how_it_was_run": "(§3)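 Mice grafted with L1210 leukaemia cells on day 0, then dosed i.p. four times weekly on days 1-4 and 8-11. Five mice per group. Outcome is %T/C, the median survival of treated over control. Kruskal-Wallis test followed by Dunn comparisons against control.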"}, "[6]": {"molecular_target": "DNA topoisomerase 2-alpha (Homo sapiens) (UniProt P11388)", "sequence (P11388 whole entry)": "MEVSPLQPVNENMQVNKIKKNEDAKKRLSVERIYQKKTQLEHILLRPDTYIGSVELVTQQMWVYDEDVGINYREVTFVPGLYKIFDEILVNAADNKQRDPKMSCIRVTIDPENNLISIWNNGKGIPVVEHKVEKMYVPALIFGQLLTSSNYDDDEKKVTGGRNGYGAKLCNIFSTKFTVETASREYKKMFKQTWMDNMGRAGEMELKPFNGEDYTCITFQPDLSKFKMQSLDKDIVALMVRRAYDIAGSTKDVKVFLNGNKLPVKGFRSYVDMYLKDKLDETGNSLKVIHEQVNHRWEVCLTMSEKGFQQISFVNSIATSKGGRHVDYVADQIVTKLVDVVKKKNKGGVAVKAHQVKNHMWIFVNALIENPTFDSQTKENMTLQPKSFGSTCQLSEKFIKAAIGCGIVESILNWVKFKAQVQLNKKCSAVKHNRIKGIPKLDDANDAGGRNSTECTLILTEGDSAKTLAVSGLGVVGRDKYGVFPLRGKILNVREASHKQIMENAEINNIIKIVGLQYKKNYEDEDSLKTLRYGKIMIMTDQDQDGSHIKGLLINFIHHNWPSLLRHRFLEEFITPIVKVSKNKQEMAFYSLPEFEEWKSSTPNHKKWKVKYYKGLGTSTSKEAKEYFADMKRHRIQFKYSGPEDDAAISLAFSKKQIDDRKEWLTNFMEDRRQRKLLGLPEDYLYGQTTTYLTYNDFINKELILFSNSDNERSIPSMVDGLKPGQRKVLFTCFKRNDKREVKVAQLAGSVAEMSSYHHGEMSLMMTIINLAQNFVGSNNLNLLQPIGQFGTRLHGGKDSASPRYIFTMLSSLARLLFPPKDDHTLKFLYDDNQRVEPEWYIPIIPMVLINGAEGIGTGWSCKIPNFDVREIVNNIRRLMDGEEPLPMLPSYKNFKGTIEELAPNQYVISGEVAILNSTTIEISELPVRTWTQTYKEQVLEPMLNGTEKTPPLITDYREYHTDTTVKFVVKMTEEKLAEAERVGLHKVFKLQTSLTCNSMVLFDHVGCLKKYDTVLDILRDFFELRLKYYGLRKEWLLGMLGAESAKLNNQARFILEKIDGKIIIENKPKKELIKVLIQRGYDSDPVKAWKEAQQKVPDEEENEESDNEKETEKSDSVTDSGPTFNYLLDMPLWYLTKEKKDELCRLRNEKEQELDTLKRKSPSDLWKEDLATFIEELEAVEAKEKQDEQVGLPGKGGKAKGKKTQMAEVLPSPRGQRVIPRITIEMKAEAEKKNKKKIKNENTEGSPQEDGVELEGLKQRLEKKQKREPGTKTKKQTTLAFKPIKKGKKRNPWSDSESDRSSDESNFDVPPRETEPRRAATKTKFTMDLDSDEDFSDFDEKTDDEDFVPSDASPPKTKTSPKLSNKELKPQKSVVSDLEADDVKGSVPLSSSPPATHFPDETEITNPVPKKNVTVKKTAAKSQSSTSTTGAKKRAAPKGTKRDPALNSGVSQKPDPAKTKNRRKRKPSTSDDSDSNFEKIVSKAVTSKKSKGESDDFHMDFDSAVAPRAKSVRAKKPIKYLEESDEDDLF", "test": "Inhibition of human topoisomerase 2-mediated kinetoplast DNA […] at 50 uM", "how_it_was_run": "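Topoisomerase II strand-passage activity by kDNA decatenation; compounds at 50 µM; catenated networks stay in wells, decatenated kDNA enters ethidium bromide-stained agarose gel; no-enzyme and no-drug reactions as controls.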"}, "PC-3 [7]": {"test_system": "PC-3", "test": "Induction of apoptosis in human PC3 cells assessed as PARP cleavage activation", "type": "functional, cell-based", "how_it_was_run": "(§4)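 PC-3 and DU-145 cells treated over 72 h at 1 and 10 µM, compared with untreated cells. p53, PARP cleavage and procaspase-3/-9 activation assessed by immunoblotting.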"}, "Homo sapiens": {"organism": "Homo sapiens", "test": "Inhibition of human topoisomerase 2 at 50 uM by plasmid linearization assay"}, "Mus musculus [8]": {"test_system": "Mus musculus", "test": "Hematotoxicity in B6D2F1 mouse assessed as WBC count at 40 mg/kg, iv", "type": "organism-based", "parameters": "dose 40 mg/kg, route intravenous", "conditions": "in vivo"}, "DU-145 [9]": {"test_system": "DU-145", "test": "Induction of autophagy in human DU145 cells by acridine orange staining at 10 uM after 72 hrs", "type": "functional"}, "DU-145 [10]": {"test_system": "DU-145", "test": "Induction of apoptosis in human DU145 cells assessed as PARP cleavage activation", "type": "functional, cell-based", "how_it_was_run": "as §4"}, "Mus musculus [11]": {"test_system": "Mus musculus", "test": "Hematotoxicity in B6D2F1 mouse assessed as WBC count at 160 mg/kg, po", "type": "organism-based", "parameters": "dose 160 mg/kg, route oral", "conditions": "in vivo"}, "[12]": {"molecular_target": "T1, DNA topoisomerase 1 (Homo sapiens) (UniProt P11387)", "T1 sequence (whole entry)": "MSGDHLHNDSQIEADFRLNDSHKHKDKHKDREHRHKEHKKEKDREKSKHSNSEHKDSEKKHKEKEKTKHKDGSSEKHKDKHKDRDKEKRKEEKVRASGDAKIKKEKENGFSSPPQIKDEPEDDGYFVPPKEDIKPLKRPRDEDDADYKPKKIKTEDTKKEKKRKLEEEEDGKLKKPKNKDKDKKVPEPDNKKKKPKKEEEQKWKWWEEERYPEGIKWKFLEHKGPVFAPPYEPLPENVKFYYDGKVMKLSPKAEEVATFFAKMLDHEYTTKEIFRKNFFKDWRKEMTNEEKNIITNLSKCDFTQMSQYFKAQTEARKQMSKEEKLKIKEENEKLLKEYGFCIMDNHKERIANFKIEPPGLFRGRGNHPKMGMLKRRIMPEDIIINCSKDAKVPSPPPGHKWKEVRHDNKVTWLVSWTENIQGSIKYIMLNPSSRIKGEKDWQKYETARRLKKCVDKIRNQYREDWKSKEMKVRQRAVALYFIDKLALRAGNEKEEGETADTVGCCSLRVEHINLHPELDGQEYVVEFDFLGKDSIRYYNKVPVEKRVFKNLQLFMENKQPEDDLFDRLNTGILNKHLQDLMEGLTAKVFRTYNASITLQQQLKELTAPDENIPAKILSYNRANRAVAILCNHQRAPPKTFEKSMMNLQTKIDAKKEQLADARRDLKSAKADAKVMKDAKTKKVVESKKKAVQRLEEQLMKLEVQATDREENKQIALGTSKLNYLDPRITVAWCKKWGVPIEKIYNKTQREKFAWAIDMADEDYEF", "test": "Inhibition of human topoisomerase 1 by DNA unwinding test", "how_it_was_run": "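DNA unwinding assay: relaxed pBR322 plasmid converted to supercoiled form in presence of topoisomerase I; compounds at final 4–32 µM (one up to 15–55 µM); ethidium bromide-stained agarose gels; UC50 taken as concentration shifting relaxed band to midpoint between supercoiled and relaxed states.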"}, "PC-3 [13]": {"test_system": "PC-3", "test": "Induction of apoptosis in human PC3 cells assessed as p53 activation", "type": "functional, cell-based", "how_it_was_run": "as §4"}, "DU-145 [14]": {"test_system": "DU-145", "test": "Cell cycle arrest in DU145 cells assessed as accumulation at G2 phase at 10 uM after 72 hrs", "type": "functional, cell-based", "conditions": "Homo sapiens", "how_it_was_run": "as §1"}, "Mus musculus [15]": {"test_system": "Mus musculus", "test": "Hematotoxicity in B6D2F1 mouse assessed as RBC count at 10 mg/kg, iv", "type": "organism-based", "parameters": "dose 10 mg/kg", "conditions": "in vivo"}, "MDA-MB-231": {"test_system": "MDA-MB-231", "test": "Antitumor activity against human MDA-MB-231 cells xenografted in immunocompromised mouse at 10 mg/kg, iv"}, "[16]": {"test": "Antitumor activity against mouse MXT-HI cells xenografted in B6D2F1 mouse at 160 mg/kg, ip relative to control", "type": "functional", "conditions": "route intraperitoneal", "how_it_was_run": "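MXT-HI mammary adenocarcinoma grafted s.c. onto female B6D2F1 mice. Dosing i.p., five injections weekly for three weeks from day 14 post-graft. Nine mice per group. Tumour surface area measured, and survival expressed as %T/C, the ratio of treated to control median survival time.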"}, "Mus musculus [17]": {"test_system": "Mus musculus", "test": "Hematotoxicity in B6D2F1 mouse assessed as platelet count at 80 mg/kg, po", "type": "organism-based", "parameters": "dose 80 mg/kg, route oral", "conditions": "in vivo"}, "Mus musculus [18]": {"test_system": "Mus musculus", "test": "Hematotoxicity in B6D2F1 mouse assessed as RBC count at 80 mg/kg, po", "type": "organism-based", "parameters": "dose 80 mg/kg, route oral", "conditions": "in vivo"}, "[19]": {"test": "Toxicity in ip dosed B6D2F1 mouse", "type": "organism-based", "conditions": "in vivo", "how_it_was_run": "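Acute MTD was set by a single i.p. dose to groups of three healthy female B6D2F1 mice, at 2.5, 5, 10, 20, 40, 80 and 160 mg/kg. The MTD is the dose just below the lowest dose that killed at least one mouse.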"}, "L1210 [20]": {"test_system": "L1210", "test": "Antitumor activity in L1210 cells xenografted B6D2F1 mouse at 120 mg/kg, ip relative to control", "type": "functional", "conditions": "route intraperitoneal", "how_it_was_run": "as §3"}, "PC-3 [21]": {"test_system": "PC-3", "test": "Induction of apoptosis in human PC3 cells at 10 uM after 72 hrs", "type": "functional", "how_it_was_run": "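Prostate cancer cells exposed for 72 h to 0, 1 or 10 µM. Apoptosis quantified by flow cytometry after Annexin V-FITC staining.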"}, "Mus musculus [22]": {"test_system": "Mus musculus", "test": "Hematotoxicity in B6D2F1 mouse assessed as RBC count at 120 mg/kg, po", "type": "organism-based", "parameters": "dose 120 mg/kg, route oral", "conditions": "in vivo"}, "Mus musculus [23]": {"test_system": "Mus musculus", "test": "Hematotoxicity in B6D2F1 mouse assessed as platelet count at 10 mg/kg, iv", "type": "organism-based", "parameters": "dose 10 mg/kg, route intravenous", "conditions": "in vivo"}, "HCT-15": {"test_system": "HCT-15", "test": "Antiproliferative activity against HCT15 cells after 72 hrs by MTT assay", "type": "functional, cell-based, Homo sapiens", "conditions": "Homo sapiens, HCT-15, 72 h", "how_it_was_run": "as §2"}}, "note": "Activity calls are given as the source filed them. The rule behind the calls is not given here."}
{"smiles": "CN(C)CCN1C(=O)c2cccc3cc(NC(=O)NC(=O)C(Cl)(Cl)Cl)cc(c23)C1=O", "values": [{"measurement": "Activity", "setting": "PC-3 [1]", "value": "Active"}, {"measurement": "Activity", "setting": "Mus musculus [2]", "value": "3.92 10^3 /uL"}, {"measurement": "IC50", "setting": "[3]", "value": 800, "unit": "nM"}, {"measurement": "Activity", "setting": "Mus musculus [4]", "value": "397 10^3 /uL"}, {"measurement": "Activity", "setting": "MCF7", "value": "inactive"}, {"measurement": "Activity", "setting": "L1210 [5]", "value": 300, "unit": "%"}, {"measurement": "Activity", "setting": "[6]", "value": "Active"}, {"measurement": "Activity", "setting": "PC-3 [7]", "value": "inactive"}, {"measurement": "Activity", "setting": "Homo sapiens", "value": "inactive"}, {"measurement": "Activity", "setting": "Mus musculus [8]", "value": "2.97 10^3 /uL"}, {"measurement": "Activity", "setting": "DU-145 [9]", "value": 10, "unit": "%"}, {"measurement": "Activity", "setting": "DU-145 [10]", "value": "inactive"}, {"measurement": "Activity", "setting": "Mus musculus [11]", "value": "2.82 10^3 /uL"}, {"measurement": "UC50", "setting": "[12]", "value": 40, "unit": "µM"}, {"measurement": "Activity", "setting": "PC-3 [13]", "value": "inactive"}, {"measurement": "Activity", "setting": "DU-145 [14]", "value": "inactive"}, {"measurement": "Activity", "setting": "Mus musculus [15]", "value": "9.41 10^6 /uL"}, {"measurement": "Activity", "setting": "MDA-MB-231", "value": "Active"}, {"measurement": "Activity", "setting": "[16]", "value": 183, "unit": "%"}, {"measurement": "Activity", "setting": "Mus musculus [17]", "value": "872 10^3 /uL"}, {"measurement": "Activity", "setting": "Mus musculus [18]", "value": "9.95 10^6 /uL"}, {"measurement": "MTD", "setting": "[19]", "value": "> 160", "unit": "mg/kg"}, {"measurement": "Activity", "setting": "L1210 [20]", "value": 281, "unit": "%"}, {"measurement": "Activity", "setting": "PC-3 [21]", "value": 10, "unit": "%"}, {"measurement": "Activity", "setting": "Mus musculus [22]", "value": "10.13 10^6 /uL"}, {"measurement": "Activity", "setting": "Mus musculus [23]", "value": "402 10^3 /uL"}, {"measurement": "IC50", "setting": "HCT-15", "value": 900, "unit": "nM"}]}
